From PubChem
RanGTP-Imp inh = disruptors of Ran-importin-beta complex formation – biochemical, FRET, CFP-Ran, YFP-importin-beta, homogeneous, primary screen; 300,000 compounds, 1.1% hits; cell-free CFP-Ran/YFP-importin-beta FRET ratio; inhibition, % (test concentration not listed);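 active = more than half of the replicate wells show a fall in the fluorescence ratio signal beyond about 16%, limit read from the data, passing the limit was not always enough; inconclusive = exactly half of the replicate wells pass the set limit; inactive = fewer than half of replicates pass the limit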
Runt-CBFb FRET = blocks binding of human RUNX1 Runt domain to CBFb. Cerulean-Runt/Venus-CBFb FRET ratio 530/480, 1 h. Q01196+Q13951. inhibition, % at 20 µM. 220,000 compounds, 0.46% hits;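 active = inhibition over about 50% at 20 µM in the single-dose screen, limit read from the data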
Target sequence (Q01196 whole entry, looked up, the tested form may be a part): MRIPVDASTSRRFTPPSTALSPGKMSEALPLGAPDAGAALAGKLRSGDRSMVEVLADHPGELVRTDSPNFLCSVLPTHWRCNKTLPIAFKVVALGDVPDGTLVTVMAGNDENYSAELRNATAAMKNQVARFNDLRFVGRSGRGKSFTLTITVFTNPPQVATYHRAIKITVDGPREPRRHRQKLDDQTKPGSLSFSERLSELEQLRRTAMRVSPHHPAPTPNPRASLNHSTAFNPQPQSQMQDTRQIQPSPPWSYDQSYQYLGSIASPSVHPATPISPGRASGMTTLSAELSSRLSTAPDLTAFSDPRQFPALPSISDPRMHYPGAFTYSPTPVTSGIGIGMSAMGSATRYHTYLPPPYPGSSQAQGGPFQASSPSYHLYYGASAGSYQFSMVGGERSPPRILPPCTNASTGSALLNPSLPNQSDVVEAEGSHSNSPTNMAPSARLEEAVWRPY
Target sequence (Q13951 whole entry, looked up, the tested form may be a part): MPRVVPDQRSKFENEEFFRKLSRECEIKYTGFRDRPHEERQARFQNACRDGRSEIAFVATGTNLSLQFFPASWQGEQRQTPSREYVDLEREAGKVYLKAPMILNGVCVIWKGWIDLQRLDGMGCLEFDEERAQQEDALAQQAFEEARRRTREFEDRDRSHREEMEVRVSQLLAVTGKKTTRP
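System: Cerulean-labeled Runt domain protein | Quantity: 100 nM of each labeled protein | Schedule: 1 h compound exposure, room temperature | Detection: Fluorescence energy transfer, 422 nm excitation, 530/480 nm emission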
Runt-SMMHC FRET = blocks binding of human RUNX1 Runt domain to CBFb-SMMHC; Q01196+Q13951; Cerulean-Runt/Venus-CBFb-SMMHC FRET ratio 530/480, 1 h; inhibition, % at 20 µM; 220,000 compounds, 0.74% hits; AID 1434;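 active = mean inhibition across duplicate retests at 20 µM reaching about 50%, limit read from the data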;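 also: inhibitors lower the FRET ratio by blocking Runt binding to CBFb-SMMHC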
HMGR II inh = inhibitors of class II HMG-CoA reductase from Enterococcus faecalis; purified E. faecalis HMGR, NADPH absorbance 340 nm kinetic; inhibition, % at 10 µM; 190,000 compounds, 0.41% hits; AID 1066;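 active = inhibition above a set limit, the median over all tested compounds plus 3 SD, cut at about 9.5% in these data; inconclusive = no clear call, values can overlap the other calls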;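 also: enzyme runs in reverse so mevalonate oxidation gives rising NADPH absorbance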
Wee1 stabilizer = blocks degradation of human Wee1 kinase. P30291. HeLa Luc-Wee1K328M stability, luciferase luminescence; 100% = proteasome inhibitor MG132 effect. reporter increase, % at 5 µM. 220,000 compounds, 1.2% hits;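 active = activation above the mean of all tested compounds plus 3 SD, set per screening run, cut at about 8.8% in these data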;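 also: cells exposed to compound for 20 h before luminescence read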
PHOSPHO1 block = inhibitors of human PHOSPHO1 phosphatase; inhibition, % at 13.3 µM; 290,000 compounds, 1.1% hits; AID 1565; recombinant PHOSPHO1, absorbance phosphatase assay; in the data active = inhibition above about 60%
Wee1 stab conf = confirmation of human Wee1 degradation inhibitors; HeLa Luc-Wee1K328M degradation, luminescence; vehicle 0%, proteasome-blocked wells 100%; shares compounds with Wee1 stabilizer; 1,100 compounds, 4% hits; AID 1410; activation, % at 5 µM; in the data active = activation above about 8.9%
Hits are given with their value; n = inactive; u = inconclusive; x = no result shown. The list is not random: actives were taken first. Their share in the collection is about 3.4%.

SMILES	RanGTP-Imp inh	Runt-CBFb FRET	Runt-SMMHC FRET	HMGR II inh	Wee1 stabilizer	PHOSPHO1 block	Wee1 stab conf
CC(C)C[C@H](NC(=O)c1[nH]cnc1C(=O)N[C@@H](C)C(=O)OC(C)(C)C)C(=O)OCc1ccccc1	n	n	n	x	x	n	x
Cc1cccc(-n2c(=S)[nH]c3nc4c(cc3c2=O)COC(C)(C)C4)c1	n	n	n	x	18	n	n
CCOc1cccc(CNCCCSc2ncccn2)c1	n	x	x	x	x	x	x
Cc1ccc(NS(=O)(=O)c2ccc(-c3coc(C)n3)cc2)c(Br)c1	n	x	x	x	x	n	x
Cc1ccc(C(=O)/C=C/c2ccc(-c3ccc(C)cc3)o2)cc1	n	n	n	n	n	n	x
CCOC(=O)c1ccc2ncc(C(=O)OCC)c(NCCN(C)C)c2c1	n	x	x	x	21	x	n
Nc1nnc(-c2cccc([N+](=O)[O-])c2)o1	n	n	n	x	11	n	n
COc1cccc(CNS(=O)(=O)c2cc3c4c(c2)CCN4C(=O)CC3)c1	n	x	x	x	x	x	x
CCOc1ccc(NC(=S)Nc2ccc(C)c([N+](=O)[O-])c2)cc1	n	n	n	n	14	n	n
COc1ccc(N2CC(NS(=O)(=O)c3ccc(F)cc3)CC2=O)cc1 (centres undefined)	n	x	x	x	x	x	x
O=[N+]([O-])c1ccc(Sc2cccc[n+]2[O-])c2nonc12	n	n	n	x	40	n	43
O=C(Cn1c(=O)sc2ccccc21)Nc1ccccc1	n	n	n	n	n	n	x
Cc1ccc(N(CC(=O)N/N=C/c2cc(C)n(-c3ccccc3C)c2C)S(C)(=O)=O)cc1	n	n	n	n	12	n	n
COc1cc(NC(=O)COC(=O)CCc2cc(OC)c(OC)c(OC)c2)cc(OC)c1	n	n	n	n	n	n	x
COCCCNC(=O)Nc1ccc(Br)cc1Cl	n	n	n	n	11	n	n
Cc1ccc(-c2ccc(=O)n(CC(=O)NCc3ccc(F)cc3)n2)cc1	n	x	n	n	n	n	x
Cc1ccc(-c2nc(=S)c3c(n2Cc2ccco2)CC(C)(C)OC3)cc1	n	n	n	n	13	n	n
O=C(CCNC(=O)c1ccccc1Cl)Nc1cc(C(F)(F)F)ccc1N1CCCC1	n	x	x	x	x	n	x
COc1ccc(-n2nnnc2SCC(=O)Nc2nnn(C)n2)cc1	n	n	n	n	11	n	n
N#Cc1ccc(NC(=O)Cn2cnc(S(=O)(=O)N3CCOCC3)c2)cc1	n	x	x	x	x	n	x
COc1ccc(/C=C/C(=O)c2ccccc2)c(OC)c1	n	n	n	n	n	n	x
CCSc1nc2c(c(=O)[nH]c(=O)n2C)n1CC(O)COc1ccccc1C (centres undefined)	n	n	n	n	n	n	x
O=C1CC(C(=O)N2CCC(N3CCC(C(=O)NC4CC4)CC3)CC2)c2ccccc21 (centres undefined)	n	n	n	n	n	n	x
O=C(NCCO)C(F)(F)C(F)(F)C(F)(F)OC(F)(C(=O)NCCO)C(F)(F)F (centres undefined)	n	n	n	n	12	n	n
CCn1c(COc2ccccc2)nc2ccccc21	n	n	n	n	n	n	x
SMILES	RanGTP-Imp inh	Runt-CBFb FRET	Runt-SMMHC FRET	HMGR II inh	Wee1 stabilizer	PHOSPHO1 block	Wee1 stab conf
CN1C(=O)C(C)(C)c2cc(S(=O)(=O)N3CCN(c4cccc(Cl)c4)CC3)ccc21	u	x	x	x	x	n	x
O=[N+]([O-])c1cccc(N/N=C/c2cccc(O)c2O)c1	n	n	n	n	11	n	n
Cn1c(SCc2ccc([N+](=O)[O-])cc2)nnc1-c1ccncc1	n	x	x	x	x	n	x
Cc1ccc(/C=N\NC(=O)C2CC(=O)N(c3ccccc3)C2)o1 (centres undefined)	n	n	n	x	n	n	x
C[N+]1(CC(=O)OCCCc2ccccc2)CCOCC1	n	n	n	n	n	n	x
COC(=O)CSc1nc2sc3c(c2c(=O)n1-c1ccc(OC)cc1)CCN(C)C3	n	x	x	x	x	n	x
CCC1CCCCN1CCCNC(=O)C1CCC(CNS(=O)(=O)c2c(C)cc(C)cc2C)CC1 (centres undefined)	n	x	x	x	x	n	x
O=C(N/N=C/c1cc(Br)c(O)c(Br)c1)c1cccc(C(F)(F)F)c1	n	n	n	n	12	n	n
C=CS(=O)(=O)c1ccc(Oc2ccc(S(=O)(=O)C=C)cc2)cc1	n	n	n	n	15	n	14
Cc1ccc(C#N)c(SCc2ccccc2F)n1	n	n	n	x	11	n	n
COc1cc(O)c(C(C)=O)cc1OC	n	n	n	n	11	n	n
CCOc1ccc(S(=O)(=O)NCCC(=O)N2CCN(c3ccc(OC)cc3)CC2)cc1	n	n	n	n	11	n	n
Cn1c(SCC2CCCO2)nnc1-c1ccc([N+](=O)[O-])cc1 (centres undefined)	n	n	n	n	13	n	n
CCOC(=O)C(=Cc1c[nH]c2ccc(S(=O)(=O)N(C)C)cc12)C(=O)OCC	u	n	n	x	12	n	n
Cc1ccc(N2CCN(C(=O)N3CCOCC3)CC2)cc1C	n	x	x	n	12	n	n
COc1cccc(N2C(=O)[C@H]3C(C(=O)c4cnccn4)=NN[C@H]3C2=O)c1	n	n	n	x	21	n	n
COc1ccc(CNC(=O)C(C#N)c2nc3ccccc3nc2N2CCCC2)cc1 (centres undefined)	u	n	n	n	n	n	x
COc1ccc(N2CCN(C(=O)CCN3C(=S)NC(C)(C)CC3C)CC2)cc1 (centres undefined)	n	n	n	n	11	n	n
O=C(CSc1ccc(F)cc1)NC1CCCCC1	n	n	n	n	12	n	n
O=C(COC(=O)Cn1cnc2ccccc21)NCCCc1ccccc1	n	n	n	n	n	n	x
Nc1ccccc1CNc1nc(NCCO)nc2c1ncn2CCN1CCOCC1	n	n	n	x	x	n	x
COCCn1c(=O)[nH]c2cc(C(=O)Nc3nnc(C)s3)ccc21	n	x	x	x	x	n	x
CS(=O)(=O)Nc1cccc(C2=NN(S(C)(=O)=O)C(c3ccc4c(c3)OCO4)C2)c1 (centres undefined)	n	n	n	n	13	n	n
Cn1c(/C(C#N)=C(\O)c2cccc(F)c2)nc2ccccc21	n	x	x	x	x	n	x
Cc1ccccc1OCc1csc(N)n1	n	n	n	n	16	n	n
CC(O)C(NS(=O)(=O)c1ccc(Cl)cc1)C(=O)OCC(=O)Nc1cccnc1Cl (centres undefined)	n	n	n	n	20	n	n
Cc1ccc(S(=O)(=O)N2c3ccccc3OCC2C(C)(C)C)cc1 (centres undefined)	n	n	n	n	21	n	n
